# Like-named read-outs stand apart in the source and are kept apart here.
# Tests used:
# PSMA = PSMA (Homo sapiens, UniProt Q04609); assay: NAALADase assay; type: biochemical
# PSMA+ PC3 PIP cells = assay: In vitro fluorescence microscopy in PC3 PIP and PC3 flu cells; type: cell-based, human; details: excitation 494 nm, emission 628 nm
# Procedure, shortened: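 PC3 PIP and PC3 flu cells (10000 per well) were attached overnight at 37 °C in 5% CO2. […] Wells were washed with warm medium for 30 s, mounted, dried 20 min, held overnight at 4 °C, then imaged.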
# [1] = Electronic / fluorescence properties; type: physicochemical
# Procedure, shortened: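 Test compound (Re tricarbonyl complex) dissolved in ethylene glycol, measured under air or after argon purging. […] Lifetime was measured by a frequency-domain method with 370 nm LED excitation and 540–600 nm bandpass collection. Quantum yield was obtained by the optically dilute method against aerated aqueous [Ru(bpy)3]Cl2 (φ = 0.028, excitation 455 nm).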
# [2] = LNCaP cell extracts, Cheng–Prusoff conversion
# Chain of PSMA (Q04609 whole entry): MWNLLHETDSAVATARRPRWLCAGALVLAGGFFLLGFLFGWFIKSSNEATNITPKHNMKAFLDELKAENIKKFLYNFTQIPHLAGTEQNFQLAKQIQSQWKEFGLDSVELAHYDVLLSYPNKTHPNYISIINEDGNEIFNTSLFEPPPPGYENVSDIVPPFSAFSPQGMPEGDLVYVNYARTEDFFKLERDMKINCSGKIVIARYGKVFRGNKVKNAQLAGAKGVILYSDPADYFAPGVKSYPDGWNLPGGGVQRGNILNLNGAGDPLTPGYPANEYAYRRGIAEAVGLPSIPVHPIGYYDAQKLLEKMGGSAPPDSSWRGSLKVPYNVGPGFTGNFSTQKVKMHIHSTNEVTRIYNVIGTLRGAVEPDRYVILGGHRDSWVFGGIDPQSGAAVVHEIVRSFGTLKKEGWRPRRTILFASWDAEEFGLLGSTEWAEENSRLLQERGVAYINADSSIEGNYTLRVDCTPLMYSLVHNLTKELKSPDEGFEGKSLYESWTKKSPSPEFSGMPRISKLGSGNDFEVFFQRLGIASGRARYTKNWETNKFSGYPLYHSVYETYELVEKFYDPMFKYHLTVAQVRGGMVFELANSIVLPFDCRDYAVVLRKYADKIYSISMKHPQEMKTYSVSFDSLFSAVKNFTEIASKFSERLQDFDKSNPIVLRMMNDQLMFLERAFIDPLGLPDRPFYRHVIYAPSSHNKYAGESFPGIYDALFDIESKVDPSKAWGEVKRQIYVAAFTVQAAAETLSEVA
compound,measurement,setting,value
"O=C(O)CCC(NC(=O)NC(CCCCNC(=O)CCCCCCC(=O)NC(CCCCN(Cc1ccccn1)Cc1ccccn1)C(=O)O)C(=O)O)C(=O)O (centres unmarked) [Compound L1, 2-[3-(5-{7-[5-(Bis-pyridin-2-ylmethyl-amino)-1-carboxy-pentylcarbamoyl]-heptanoylamino}-1-carboxy-pentyl)-ureido]-pentanedioic Acid]",Ki,PSMA,15.2 nM
"O=C(O)CCC(NC(=O)NC(CCCCNC(=O)CCCCCCC(=O)NCCCCCCN(Cc1ccccn1)Cc1ccccn1)C(=O)O)C(=O)O.[Br-].[C-]#[O+].[C-]#[O+].[C-]#[O+].[Re+] (stereo not drawn) [ReL7, Tricarbonyl(2-[3-(5-{7-[6-(Bis-pyridin-2-ylmethyl-amino)-hexylcarbamoyl]-heptanoylamino}-1-carboxy-pentyl)-ureido]-pentanedioic acid)rhenium bromide]",Ki,PSMA; [2],2.06 nM
"O=C(O)CCC(NC(=O)NC(CCCCNC(=O)CCCCCCC(=O)NC(CCCCN(Cc1ccccn1)Cc1ccccn1)C(=O)O)C(=O)O)C(=O)O.[Br-].[C-]#[O+].[C-]#[O+].[C-]#[O+].[Re+] (stereo not drawn) [ReL1, Tricarbonyl (2-[3-(5-{7-[5-(bis-pyridin-2-ylmethyl-amino)-1-carboxy-pentylcarbamoyl]-heptanoylamino}-1-carboxy-pentyl)-ureido]-pentanedioic acid) rhenium bromide]",Ki,PSMA; [2],10.8 nM
"O=C(O)CCC(NC(=O)NC(CCCCN(Cc1ccccn1)Cc1ccccn1)C(=O)O)C(=O)O.[Br-].[C-]#[O+].[C-]#[O+].[C-]#[O+].[Re+] (stereo not drawn) [ReL6, Tricarbonyl(2-{3-[5-(bis-pyridin-2-ylmethyl-amino)-1-carboxy-pentyl]-ureido}-pentanedioic acid)rhenium bromide]",PSMA inhibitory activity (in words),PSMA,"very low PSMA inhibitory activity, the lowest in the entire series"
same,Ki,PSMA; [2],200 nM
"O=C(O)CCC(NC(=O)NC(CCCCNC(=O)CCCCCCC(=O)NCCCCC(C(=O)O)N(Cc1ccccn1)Cc1ccccn1)C(=O)O)C(=O)O.[Br-].[C-]#[O+].[C-]#[O+].[C-]#[O+].[Re+] (stereo not drawn) [ReL3, Tricarbonyl(2-[3-(5-{7-[5-(bis-pyridin-2-ylmethyl-amino)-5-carboxy-pentylcarbamoyl]-heptanoylamino}-1-carboxy-pentyl)-ureido]-pentanedioic acid)rehenium bromide]",Ki,PSMA; [2],10.3 nM
"O=C(O)CCC(NC(=O)NC(CCCCNC(=O)CCCCCCC(=O)NC(CCCCN(Cc1ccc2ccccc2n1)Cc1ccc2ccccc2n1)C(=O)O)C(=O)O)C(=O)O (centres unmarked) [Compound L2, 2-[3-(5-{7-[5-(Bis-quinolin-2-ylmethyl-amino)-1-carboxy-pentylcarbamoyl]-heptanoylamino}-1-carboxy-pentyl)-ureido]-pentanedioic acid]",Ki,PSMA; [2],0.17 nM
"O=C(O)CCC(NC(=O)NC(CCCCNC(=O)CCCCCCCN(Cc1ccccn1)Cc1ccccn1)C(=O)O)C(=O)O (centres unmarked) [Compound L5, 2-(3-{5-[8-(Bis-pyridin-2-ylmethyl-amino)-octanoylamino]-1-carboxy-pentyl}-ureido)-pentanedioic Acid]",PSMA inhibitory activity (in words),PSMA,low nanomolar
"O=C(O)CCC(NC(=O)NC(CCCCNC(=O)CCCCCCC(=O)NC(CCCCN(Cc1ccc2ccccc2n1)Cc1ccc2ccccc2n1)C(=O)O)C(=O)O)C(=O)O.[Br-].[C-]#[O+].[C-]#[O+].[C-]#[O+].[Re+] (stereo not drawn) [ReL2, Tricarbonyl(2-[3-(5-{7-[5-(bis-quinolin-2-ylmethyl-amino)-1-carboxy-pentylcarbamoyl]-heptanoylamino}-1-carboxy-pentyl)-ureido]-pentanedioic acid) rhenium bromide]",fluorescent signal in live cells (internalization),PSMA+ PC3 PIP cells,weak but observable fluorescent signal
same,extinction coefficient,[1]; at 321 nm,17200 M⁻¹
same,absorbance maximum,[1]; electronic spectrum,321 nm
same,fluorescence quantum yield,[1]; ethylene glycol under argon,0.018
same,fluorescence emission,[1]; excitation at 321 nm,550 nm
same,fluorescence lifetime,"[1]; λem = 550 nm, ethylene glycol under argon",11.8 μs
same,Ki,PSMA; [2],0.5 nM
same,"PSMA inhibitory activity, fold higher than ReL1",PSMA; relative to ReL1,20 fold
"O=C(O)CCC(NC(=O)NC(CCCCNC(=O)CCCCCCCN(Cc1ccccn1)Cc1ccccn1)C(=O)O)C(=O)O.[Br-].[C-]#[O+].[C-]#[O+].[C-]#[O+].[Re+] (stereo not drawn) [ReL5, Tricarbonyl(2-(3-{5-[8-(bis-pyridin-2-ylmethyl-amino)-octanoylamino]-1-carboxy-pentyl}-ureido)-pentanedioic acid)rhenium bromide]",Ki,PSMA; [2],0.91 nM

# Source: paper PMC3336105 (Journal of Medicinal Chemistry, 2008)
